Results on 20 compounds are retold here after ChEMBL document CHEMBL1148701, “Design and synthesis of a new class of selective integrin alpha5beta1 antagonists” (J Med Chem, 2007).

Series [1] has as its target T1, Integrin alpha-5/beta-1 (Homo sapiens, UniProt P05556+P08648). In words: Inhibition of integrin alpha-5-beta-1 receptor by ELISA. In kind it is protein-complex assay. The procedure, abridged: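 Wells coated overnight at 4°C with fibronectin (0.25 µg/mL) at pH 9.6, then blocked with 3% BSA. Bound integrin was detected with anti-human-Fc-HRP, TMB, A450. IC50 was taken from the curve turning point.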

The target in another series is Integrin alpha-V/beta-3 (Homo sapiens, UniProt P05106+P06756). In words: Inhibition of integrin alpha-V-beta-3 receptor by ELISA. It is filed as protein-complex assay. The procedure, abridged:
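Vitronectin-coated wells (1 µg/mL) were blocked with 3% BSA/PBS-Tween. Soluble αvβ3 (1 µg/mL) was incubated with serially diluted inhibitor for 1 h at RT in Tris/NaCl/MnCl2/BSA buffer. Binding was read with anti-αvβ3 plus anti-mouse-HRP, then TMB, absorbance 450 nm. IC50 was taken at the turning point of the inhibition curve.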
A general note: In an ELISA, binding on a coated surface is turned into a signal by an enzyme label.

A further series deals with Integrin alpha-V/beta-5 (Homo sapiens, UniProt P06756+P18084). In words: Inhibition of integrin alpha-V-beta-5 receptor by ELISA. It is filed as protein-complex assay. In a few lines: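 ELISA on vitronectin coating (5 µg/mL). Soluble αvβ5 (1.5 µg/mL) was incubated with serially diluted inhibitor for 1 h at RT in Tris pH 7.6, NaCl, 1 mM each MnCl2/MgCl2/CaCl2, BSA, 0.05% Tween 20. Detection used anti-αvβ5 and anti-mouse-HRP, TMB, A450. IC50 was the inflection point.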

Series [2] addresses Integrin alpha-IIb/beta-3 (Homo sapiens, UniProt P05106+P08514). In words: Inhibition of integrin alpha-2b-beta-3 receptor by ELISA. In kind it is protein-complex assay. The procedure, abridged: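 Solid-phase ELISA. Wells coated with fibrinogen (10 µg/mL) and blocked with 3% BSA in PBS/0.1% Tween 20 for 1 h at RT. Soluble αIIbβ3 (5 µg/mL) was incubated with serially diluted inhibitor in Tris pH 7.6, 150 mM NaCl, 1 mM MnCl2/MgCl2/CaCl2, 1 mg/mL BSA for 1 h at RT. Detection used anti-CD41b then anti-mouse-HRP, TMB, A450. IC50 was taken as the curve turning point.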

Series [3] is described as follows: Inhibition of integrin alpha-3b-beta-1 receptor by ELISA. Details: species or system Homo sapiens. The procedure, abridged:
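Solid-phase ELISA. Wells coated with laminin (5 µg/mL) and blocked with 3% BSA/PBS-Tween. Soluble α3β1 (2 µg/mL) was incubated with serially diluted inhibitor in Tris pH 7.6, NaCl, 1 mM MnCl2, BSA, 0.05% Tween 20 for 1 h at RT. Detection used polyclonal anti-α3β1 then anti-rabbit-HRP, TMB/H2SO4, absorbance 450 nm. IC50 was taken as the inflection point.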

Series [4] in a line: Stability in human microsome at 1 uM after 1 hr. It is filed as ADME. Conditions: microsomes, read-out: Stability. In a few lines:
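Compound at 1 µM was incubated with human microsomes for 1 h, and the percentage remaining was recorded.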

Series [5] is filed under the species Homo sapiens. In words: Selectivity for integrin alpha5beta1 over alphaVbeta3 receptor.
For series [6], the species on record is Homo sapiens. In words: Selectivity for integrin alpha-5-beta-1 over alphaVbeta5 receptor.
For series [7], the species on record is Homo sapiens. In words: Selectivity for integrin alpha-5-beta-1 over alpha2bbeta3 receptor.
The species named for series [8] is Homo sapiens. In words: Selectivity for integrin alpha5beta1 over alpha-3-beta-1 receptor.
Series [9] deals with T1, Integrin alpha-5/beta-1. In words: Inhibition of integrin alpha-5-beta-1 receptor expressed in HEK293 cells. It is filed as cell-based. In a few lines:
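HEK293 cells with endogenous α5β1 were tested for adhesion to fibronectin. IC50 was determined.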

Sequence of Integrin alpha-V/beta-5 (P06756 31-889 limits assumed): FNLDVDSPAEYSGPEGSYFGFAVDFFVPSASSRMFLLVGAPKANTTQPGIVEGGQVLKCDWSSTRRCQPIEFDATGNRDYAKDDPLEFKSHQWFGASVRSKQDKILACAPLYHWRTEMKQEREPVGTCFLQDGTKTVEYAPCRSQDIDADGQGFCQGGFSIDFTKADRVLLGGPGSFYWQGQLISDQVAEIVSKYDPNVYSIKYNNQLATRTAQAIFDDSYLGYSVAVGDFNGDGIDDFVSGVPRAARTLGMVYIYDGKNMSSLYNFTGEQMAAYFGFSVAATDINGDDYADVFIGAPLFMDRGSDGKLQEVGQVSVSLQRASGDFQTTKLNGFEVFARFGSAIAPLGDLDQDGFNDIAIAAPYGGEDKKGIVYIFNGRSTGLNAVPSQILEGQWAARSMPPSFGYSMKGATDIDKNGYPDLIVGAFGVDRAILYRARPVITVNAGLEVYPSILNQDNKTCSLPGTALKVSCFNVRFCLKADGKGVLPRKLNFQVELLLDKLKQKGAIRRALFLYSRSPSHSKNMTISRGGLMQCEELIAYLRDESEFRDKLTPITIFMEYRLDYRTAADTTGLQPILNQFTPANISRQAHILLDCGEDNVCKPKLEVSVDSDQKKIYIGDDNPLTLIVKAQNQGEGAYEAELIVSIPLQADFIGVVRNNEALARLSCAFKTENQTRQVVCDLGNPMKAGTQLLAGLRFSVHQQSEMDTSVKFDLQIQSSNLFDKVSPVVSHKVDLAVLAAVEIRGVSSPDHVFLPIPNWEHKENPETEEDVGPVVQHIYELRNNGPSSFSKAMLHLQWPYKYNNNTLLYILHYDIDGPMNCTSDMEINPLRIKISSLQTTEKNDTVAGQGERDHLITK
Sequence of Integrin alpha-V/beta-5 (P06756 891-1048 limits assumed): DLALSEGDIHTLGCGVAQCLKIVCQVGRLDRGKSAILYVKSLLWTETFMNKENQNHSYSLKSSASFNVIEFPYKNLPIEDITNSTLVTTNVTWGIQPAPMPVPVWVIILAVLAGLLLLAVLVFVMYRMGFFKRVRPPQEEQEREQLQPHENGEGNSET
Sequence of Integrin alpha-V/beta-5 (P18084 24-799 limits assumed): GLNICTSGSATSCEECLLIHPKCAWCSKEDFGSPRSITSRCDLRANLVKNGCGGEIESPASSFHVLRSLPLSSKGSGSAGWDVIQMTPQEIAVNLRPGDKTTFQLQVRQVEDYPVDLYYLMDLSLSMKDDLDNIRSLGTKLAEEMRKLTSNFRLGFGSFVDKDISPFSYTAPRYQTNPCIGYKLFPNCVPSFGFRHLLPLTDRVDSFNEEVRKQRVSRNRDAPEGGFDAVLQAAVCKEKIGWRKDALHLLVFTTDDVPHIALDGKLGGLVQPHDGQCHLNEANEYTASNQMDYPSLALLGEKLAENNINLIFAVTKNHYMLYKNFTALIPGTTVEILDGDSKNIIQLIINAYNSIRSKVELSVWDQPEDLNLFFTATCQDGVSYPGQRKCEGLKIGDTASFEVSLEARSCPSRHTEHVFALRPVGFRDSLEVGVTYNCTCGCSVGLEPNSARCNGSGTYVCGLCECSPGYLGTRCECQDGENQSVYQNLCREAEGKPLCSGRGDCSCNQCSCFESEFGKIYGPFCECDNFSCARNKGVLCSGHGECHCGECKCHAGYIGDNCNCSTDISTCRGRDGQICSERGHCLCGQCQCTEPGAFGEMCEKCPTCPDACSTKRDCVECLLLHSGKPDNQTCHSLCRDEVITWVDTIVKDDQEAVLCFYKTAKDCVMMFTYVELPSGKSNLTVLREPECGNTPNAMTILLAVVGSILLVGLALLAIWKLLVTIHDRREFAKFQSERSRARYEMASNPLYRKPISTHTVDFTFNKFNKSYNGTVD
T1 sequence (P05556 21-798 limits assumed): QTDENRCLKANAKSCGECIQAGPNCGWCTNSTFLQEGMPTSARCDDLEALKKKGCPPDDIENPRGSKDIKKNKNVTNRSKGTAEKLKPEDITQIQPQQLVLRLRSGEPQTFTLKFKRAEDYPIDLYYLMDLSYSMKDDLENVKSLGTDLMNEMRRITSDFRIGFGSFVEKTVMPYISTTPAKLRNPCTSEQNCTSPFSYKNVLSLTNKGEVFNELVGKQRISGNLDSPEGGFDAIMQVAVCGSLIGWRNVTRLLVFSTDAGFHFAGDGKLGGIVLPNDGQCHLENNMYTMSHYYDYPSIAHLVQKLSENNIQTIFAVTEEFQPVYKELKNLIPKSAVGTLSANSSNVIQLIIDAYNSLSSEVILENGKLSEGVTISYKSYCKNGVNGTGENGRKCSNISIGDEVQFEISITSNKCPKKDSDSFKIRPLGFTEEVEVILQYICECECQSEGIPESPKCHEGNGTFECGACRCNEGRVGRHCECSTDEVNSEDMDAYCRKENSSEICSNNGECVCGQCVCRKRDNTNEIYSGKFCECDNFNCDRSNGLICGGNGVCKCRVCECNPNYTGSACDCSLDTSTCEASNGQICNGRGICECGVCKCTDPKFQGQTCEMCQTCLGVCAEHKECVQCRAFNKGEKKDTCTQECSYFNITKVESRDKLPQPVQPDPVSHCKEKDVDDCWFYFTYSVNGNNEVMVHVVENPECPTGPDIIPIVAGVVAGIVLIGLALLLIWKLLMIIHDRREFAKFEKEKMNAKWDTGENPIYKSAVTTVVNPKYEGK
T1 sequence (P08648 42-894 limits assumed): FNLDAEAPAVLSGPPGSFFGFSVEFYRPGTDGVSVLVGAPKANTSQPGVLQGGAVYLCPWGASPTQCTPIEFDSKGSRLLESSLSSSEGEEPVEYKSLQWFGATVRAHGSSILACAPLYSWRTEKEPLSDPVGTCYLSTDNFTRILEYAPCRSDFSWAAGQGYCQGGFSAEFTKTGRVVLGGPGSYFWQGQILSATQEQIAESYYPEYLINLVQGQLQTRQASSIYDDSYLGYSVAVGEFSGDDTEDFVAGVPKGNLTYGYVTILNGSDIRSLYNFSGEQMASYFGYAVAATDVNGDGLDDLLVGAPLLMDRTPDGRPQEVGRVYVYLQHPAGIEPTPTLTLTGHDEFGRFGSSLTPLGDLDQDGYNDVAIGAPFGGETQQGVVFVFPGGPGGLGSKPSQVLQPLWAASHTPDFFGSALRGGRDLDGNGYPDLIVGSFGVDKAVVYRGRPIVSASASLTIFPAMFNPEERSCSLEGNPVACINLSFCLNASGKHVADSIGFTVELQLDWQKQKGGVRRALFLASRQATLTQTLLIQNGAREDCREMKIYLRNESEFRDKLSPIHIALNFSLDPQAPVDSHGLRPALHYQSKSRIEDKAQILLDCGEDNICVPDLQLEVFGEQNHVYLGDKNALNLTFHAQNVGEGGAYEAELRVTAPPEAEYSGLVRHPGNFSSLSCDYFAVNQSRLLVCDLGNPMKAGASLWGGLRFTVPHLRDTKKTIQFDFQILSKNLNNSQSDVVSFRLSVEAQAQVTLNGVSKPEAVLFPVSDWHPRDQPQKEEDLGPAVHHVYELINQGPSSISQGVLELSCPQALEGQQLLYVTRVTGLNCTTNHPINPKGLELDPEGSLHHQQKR
T1 sequence (P08648 895-1049 limits assumed): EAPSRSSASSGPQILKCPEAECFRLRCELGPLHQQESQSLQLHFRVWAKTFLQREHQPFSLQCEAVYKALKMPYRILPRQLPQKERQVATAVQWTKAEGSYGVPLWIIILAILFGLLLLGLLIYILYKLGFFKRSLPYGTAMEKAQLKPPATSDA
Sequence of Integrin alpha-V/beta-3 (P05106 27-788 limits assumed): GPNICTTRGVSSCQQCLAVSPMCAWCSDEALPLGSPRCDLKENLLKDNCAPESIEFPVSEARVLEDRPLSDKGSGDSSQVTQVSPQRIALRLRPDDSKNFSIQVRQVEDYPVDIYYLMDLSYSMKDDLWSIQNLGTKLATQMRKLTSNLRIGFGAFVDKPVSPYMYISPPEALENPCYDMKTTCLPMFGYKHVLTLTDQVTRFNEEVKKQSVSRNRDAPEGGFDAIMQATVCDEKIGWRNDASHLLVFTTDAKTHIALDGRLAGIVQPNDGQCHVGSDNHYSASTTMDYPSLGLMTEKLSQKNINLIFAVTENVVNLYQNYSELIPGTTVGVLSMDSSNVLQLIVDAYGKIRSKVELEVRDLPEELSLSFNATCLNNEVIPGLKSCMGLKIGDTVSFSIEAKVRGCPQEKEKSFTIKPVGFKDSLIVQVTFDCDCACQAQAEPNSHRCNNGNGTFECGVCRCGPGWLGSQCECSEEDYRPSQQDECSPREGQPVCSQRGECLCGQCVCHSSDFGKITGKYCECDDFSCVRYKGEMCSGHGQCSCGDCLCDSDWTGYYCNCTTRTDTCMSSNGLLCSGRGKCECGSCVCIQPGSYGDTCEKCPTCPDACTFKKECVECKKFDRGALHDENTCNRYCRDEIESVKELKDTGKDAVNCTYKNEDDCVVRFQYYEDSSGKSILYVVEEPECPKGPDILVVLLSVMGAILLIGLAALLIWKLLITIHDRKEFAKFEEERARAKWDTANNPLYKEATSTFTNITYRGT
Sequence of Integrin alpha-V/beta-3 (P06756 31-889 limits assumed): as the sequence (P06756 31-889 limits assumed) above
Sequence of Integrin alpha-V/beta-3 (P06756 891-1048 limits assumed): as the sequence (P06756 891-1048 limits assumed) above

`COc1ccnc(NC[C@@H]2C[C@@H](OCC(=O)NC[C@H](NS(=O)(=O)c3c(C)cc(C)cc3C)C(=O)O)CN2C(=O)CC(C)(C)C)c1`: the IC50 on Integrin alpha-5/beta-1 [1] turned out to be 0.9 nM; on Integrin alpha-V/beta-3, 4 nM; against Integrin alpha-V/beta-5, 29 nM; in series [2], 11 µM.

`COc1ccnc(NC[C@@H]2C[C@@H](OCC(=O)NC[C@H](NC(=O)C3(C)CCCCC3)C(=O)O)CN2C(=O)OCc2ccccc2)c1`: the IC50 is 0.8 nM against Integrin alpha-5/beta-1 [1]; 690 nM at Integrin alpha-V/beta-3; 3100 nM at Integrin alpha-V/beta-5; greater than 50 µM in series [2]; 30 µM in series [3].

For `Cc1cc(C)c(S(=O)(=O)N[C@@H](CNC(=O)CO[C@@H]2C[C@@H](CNc3cccc(C)n3)N(C(=O)OCc3ccccc3)C2)C(=O)O)c(C)c1`, the concentration for half-maximal inhibition (IC50) on Integrin alpha-5/beta-1 [1] came out at 231 nM; on Integrin alpha-V/beta-3, 21 nM.

As for `Cc1cc(C)c(S(=O)(=O)N[C@@H](CNC(=O)CO[C@@H]2C[C@@H](CNc3ccccn3)N(C(=O)CC(C)(C)C)C2)C(=O)O)c(C)c1`, the IC50 is 6 nM at Integrin alpha-5/beta-1 [1], 36 nM at Integrin alpha-V/beta-3, 245 nM against Integrin alpha-V/beta-5 and 8 µM in series [2]. Besides, in series [4], the remaining at 1 h, 1 µM was 70%.

With `O=C(CO[C@@H]1C[C@@H](CNc2ccccn2)N(C(=O)OCc2ccccc2)C1)NC[C@H](NS(=O)(=O)c1ccccc1)C(=O)O`, the IC50 amounted to 86 nM against Integrin alpha-5/beta-1 [1], 6.3 nM on Integrin alpha-V/beta-3, 260 nM against Integrin alpha-V/beta-5 and 12 µM in series [2].

At Integrin alpha-5/beta-1 [1], `Cc1cc(C)c(S(=O)(=O)N[C@@H](CNC(=O)CO[C@@H]2C[C@@H](CNc3ccccn3)N(CCCc3ccccc3)C2)C(=O)O)c(C)c1` gave a concentration for half-maximal inhibition (IC50) of 670 nM.

With `Cc1cc(C)c(S(=O)(=O)N[C@@H](CNC(=O)CO[C@@H]2C[C@@H](CNc3ccccn3)N(C(=O)OCc3ccccc3)C2)C(=O)O)c(C)c1`, the figures for the half-maximal inhibitory concentration (IC50) (at Integrin alpha-V/beta-3; against Integrin alpha-V/beta-5; in series [3]) were 16 nM, 330 nM and greater than 200 µM, respectively. The remaining at 1 h, 1 µM in series [4] was 43%.

For the compound `Cc1cc(C)c(C(=O)N[C@@H](CNC(=O)CO[C@@H]2C[C@@H](CNc3ccccn3)N(C(=O)OCc3ccccc3)C2)C(=O)O)c(C)c1`, the 50% inhibitory concentration (IC50) was 3.5 nM at Integrin alpha-5/beta-1 [1]; 30000 nM at Integrin alpha-V/beta-3; 30000 nM on Integrin alpha-V/beta-5; greater than 50 µM in series [2]; 36 µM in series [3]. The Selectivity ratio in the series filed under Homo sapiens [5], in the series filed under Homo sapiens [6], in the series listed under Homo sapiens [7] and in the series filed under Homo sapiens [8] was 10000 throughout.

`COc1ccnc(NC[C@@H]2C[C@@H](OCC(=O)NC[C@H](NC(=O)C3(C)CCCCC3)C(=O)O)CN2C(=O)CC(C)(C)C)c1`: the IC50 on Integrin alpha-5/beta-1 [1] is 0.55 nM; at Integrin alpha-V/beta-3 it was 980 nM; against Integrin alpha-V/beta-5, 4300 nM; in [2], greater than 50 µM; in series [3] it was 50 µM.

`Cc1cc(C)c(S(=O)(=O)N[C@@H](CNC(=O)CO[C@@H]2C[C@@H](CNc3cc(Cl)ccn3)N(C(=O)OCc3ccccc3)C2)C(=O)O)c(C)c1` showed an IC50 on Integrin alpha-5/beta-1 [1] of 445 nM.

For the compound `CC1(C(=O)N[C@@H](CNC(=O)CO[C@@H]2C[C@@H](CNc3ccccn3)N(C(=O)OCc3ccccc3)C2)C(=O)O)CCCCC1`, the IC50 at Integrin alpha-5/beta-1 [1] was 1.7 nM; at Integrin alpha-V/beta-3, 880 nM; against Integrin alpha-V/beta-5, 550 nM; in [2], greater than 50 µM.

For `COc1ccnc(NC[C@@H]2C[C@@H](OCC(=O)NC[C@H](NS(=O)(=O)c3c(C)cc(C)cc3C)C(=O)O)CN2C(=O)OCc2ccccc2)c1`, the IC50 against Integrin alpha-5/beta-1 [1] was determined as 1.1 nM; against Integrin alpha-V/beta-3, 2.4 nM; at Integrin alpha-V/beta-5 it was 19 nM; in series [2], 0.0077 µM.

On to `CC(C)(C)CC(=O)N1C[C@H](OCC(=O)NC[C@H](NC(=O)C2(C)CCCCC2)C(=O)O)C[C@H]1CNc1ccccn1`, for which the half-inhibitory concentration (IC50) is 1.4 nM against Integrin alpha-5/beta-1 [1], 1600 nM against Integrin alpha-V/beta-3, 2300 nM against Integrin alpha-V/beta-5 and greater than 50 µM in [2].

Regarding `Cc1cc(C)c(C(=O)N[C@@H](CNC(=O)CO[C@@H]2C[C@@H](CNc3ccccn3)N(C(=O)CC(C)(C)C)C2)C(=O)O)c(C)c1`, the half-inhibitory concentration (IC50) at Integrin alpha-5/beta-1 [1] is 1.6 nM; on Integrin alpha-V/beta-3 it was 16000 nM; against Integrin alpha-V/beta-5, greater than 50000 nM; in [2] it was greater than 50 µM.

In turn, `Cc1cc(C)c(S(=O)(=O)N[C@@H](CNC(=O)CO[C@H]2CN[C@H](CNc3ccccn3)C2)C(=O)O)c(C)c1` had an IC50 against Integrin alpha-5/beta-1 [1] of 286 nM.

Consider `COc1ccnc(NC[C@@H]2C[C@@H](OCC(=O)NC[C@H](NC(=O)c3c(C)cc(C)cc3C)C(=O)O)CN2C(=O)OCc2ccccc2)c1`, for which the IC50 at Integrin alpha-5/beta-1 [1] came out at 0.54 nM; against Integrin alpha-V/beta-3, 3400 nM; against Integrin alpha-V/beta-5 it was 2700 nM; in series [2], 50 µM; in [3] it was 20 µM.

For the compound `COC(=O)N1C[C@H](OCC(=O)NC[C@H](NS(=O)(=O)c2c(C)cc(C)cc2C)C(=O)O)C[C@H]1CNc1ccccn1`, the half-maximal inhibitory concentration (IC50) on Integrin alpha-5/beta-1 [1] was 15 nM; against Integrin alpha-V/beta-3, 9 nM.

As to `O=C(CO[C@@H]1C[C@@H](CNc2ccccn2)N(C(=O)OCc2ccccc2)C1)NC[C@H](NC(=O)c1ccccc1)C(=O)O`, the half-inhibitory concentration (IC50) against Integrin alpha-5/beta-1 [1] is 155 nM; against Integrin alpha-V/beta-3 it was 140 nM.

`Cc1cc(C)c(S(=O)(=O)N[C@@H](CNC(=O)CO[C@@H]2C[C@@H](CNc3ccccn3)N(C(=O)CCc3ccccc3)C2)C(=O)O)c(C)c1`: the IC50 against Integrin alpha-5/beta-1 [1] was 25 nM; against Integrin alpha-V/beta-3 it was 38 nM.

For `COc1ccnc(NC[C@@H]2C[C@@H](OCC(=O)NC[C@H](NC(=O)c3c(C)cc(C)cc3C)C(=O)O)CN2C(=O)CC(C)(C)C)c1`, the IC50 is 0.55 nM at Integrin alpha-5/beta-1 [1]; 3300 nM against Integrin alpha-V/beta-3; 6800 nM on Integrin alpha-V/beta-5; greater than 50 µM in series [2]; 13 µM in [3]; 50 nM against Integrin alpha-5/beta-1 [9].

As a reminder, the IC50 is the concentration needed to halve the response being measured. A lower IC50 goes with greater potency in that assay.
